Data taken from ChEMBL document CHEMBL1133773, “Characterization of a novel analogue of 1alpha,25(OH)(2)-vitamin D(3) with two side chains: interaction with its nuclear receptor and cellular actions” (2000).
The source made the active and inactive calls.

Legend:
[1] = biological target: T1, Vitamin D-binding protein (Homo sapiens) (UniProt P02774); assay: Percentage binding to Human Vitamin D binding protein, relative competitive index (RCI)
T1 sequence (whole entry): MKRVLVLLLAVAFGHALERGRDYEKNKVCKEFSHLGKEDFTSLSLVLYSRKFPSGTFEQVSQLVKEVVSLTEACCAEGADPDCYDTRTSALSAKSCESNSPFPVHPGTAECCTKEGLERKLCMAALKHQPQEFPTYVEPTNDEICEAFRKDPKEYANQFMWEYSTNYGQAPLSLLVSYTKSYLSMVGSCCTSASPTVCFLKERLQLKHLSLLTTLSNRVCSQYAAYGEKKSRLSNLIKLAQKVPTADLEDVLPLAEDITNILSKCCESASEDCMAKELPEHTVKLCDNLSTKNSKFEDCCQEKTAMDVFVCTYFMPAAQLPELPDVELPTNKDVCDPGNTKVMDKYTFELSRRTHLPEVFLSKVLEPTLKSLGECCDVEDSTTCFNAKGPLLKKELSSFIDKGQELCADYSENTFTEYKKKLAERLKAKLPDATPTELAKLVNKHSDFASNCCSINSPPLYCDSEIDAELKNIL
Outline: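 Steroid competition assay with human DBP: increasing unlabeled ligand or 125D standard incubated 4 h at 4 °C with a fixed concentration of [³H]125D. Bound and free ligand separated by charcoal-dextran. RCI calculated relative to 125D, which is set at 100%.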

LNCaP [2] = assay: Inhibition of colony formation assays on LNCaP cells; (NR: not reached at <= 10e -6M); format: functional, cell-based; details: Homo sapiens
Outline: (§1)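 Soft agar clonal assay in six-well dishes with two layers: compound mixed into the 0.5% agar under layer, cells (1 × 10³/plate) in the 0.3% agar upper layer. Incubated 12 days at 37 °C in humidified 5% CO2. Colonies expressed as percent of untreated control plates. Triplicate plates per point, each experiment done at least three times; ED50 taken from dose-response curves.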

[3] = Effective dose for Protease sensitivity; format: functional
Outline: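 In vitro translated VDR labeled with [³⁵S]methionine, incubated 20 min at room temperature with ligand (10^-7–10^-11 M), then trypsin digestion 20 min; products resolved on 14% SDS-PAGE and autoradiographed. ED50 is the ligand concentration giving 50% of the maximal level of the major trypsin-resistant fragment. Trypsin level is given as both 15 and 20 µg/mL in the text.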

[4] = biological target: T2, Vitamin D3 receptor (Gallus gallus) (UniProt O42392); assay: Percentage binding to chick intestinal vitamin D3 receptor, relative competitive index (RCI)
T2 sequence (whole entry): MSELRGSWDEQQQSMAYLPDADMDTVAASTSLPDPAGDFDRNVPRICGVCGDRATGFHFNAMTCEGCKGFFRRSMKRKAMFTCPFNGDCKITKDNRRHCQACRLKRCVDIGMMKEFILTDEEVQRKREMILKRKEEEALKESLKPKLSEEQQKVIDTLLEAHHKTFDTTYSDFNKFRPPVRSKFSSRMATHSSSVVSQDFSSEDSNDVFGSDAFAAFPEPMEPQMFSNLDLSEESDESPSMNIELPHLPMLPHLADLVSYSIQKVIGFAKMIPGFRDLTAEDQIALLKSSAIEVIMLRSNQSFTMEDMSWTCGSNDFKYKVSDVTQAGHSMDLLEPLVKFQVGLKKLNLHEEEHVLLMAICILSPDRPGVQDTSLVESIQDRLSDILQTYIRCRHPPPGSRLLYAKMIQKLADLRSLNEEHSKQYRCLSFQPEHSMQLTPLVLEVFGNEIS
Outline: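 Competition binding to chick intestinal VDR: rising concentrations of competitor or unlabeled 125D incubated 4 h at 4 °C with a defined amount of [³H]125D. Bound ligand separated from free by hydroxyapatite. RCI computed with 125D defined as 100%.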

LNCaP [5] = assay: Inhibition of colony formation assays on LNCaP cells; format: functional; details: Homo sapiens, read-out: ED50 (the source's name); outline: as §1
[6] = Effective dose for transcriptional activation in ROS 17/2.8 osteosarcoma cells; format: functional; details: Rattus norvegicus; read-out: ED50 (the source's name)
MCF7 = assay: Inhibition of colony formation assays on MCF-7 cells; format: functional; details: Homo sapiens, read-out: ED50 (the source's name); outline: as §1
HL-60 = assay: Inhibition of colony formation assays on HL-60 cells; format: functional; details: Homo sapiens, read-out: ED50 (the source's name)

## C=C1/C(=C\C=C2/CCC[C@]3(C)[C@@H]([C@H](C)CCCC(C)(C)O)CC[C@@H]23)C[C@@H](O)C[C@@H]1O
[1]
  RCI: 100%
LNCaP [2]
  ED50: inactive
[3]
  ED50: 5.9 nM

## C=C1/C(=C\C=C2/CCC[C@]3(C)[C@@H]([C@@H](C)CCCC(C)(C)O)CC[C@@H]23)C[C@@H](O)C[C@@H]1O
[1]
  RCI: 2.6%
[4]
  RCI: 147%
[3]
  ED50: 0.13 nM

## C=C1/C(=C\C=C2/CCC[C@]3(C)[C@@H](C(CCCC(C)(C)O)CCCC(C)(C)O)CC[C@@H]23)C[C@@H](O)C[C@@H]1O
LNCaP [5]
  EC50: 82 nM
[1]
  RCI: 2.5%
[6]
  EC50: 1 nM
MCF7
  EC50: 1.2 nM
[4]
  RCI: 38%
HL-60
  EC50: 0.34 nM
[3]
  ED50: 180 nM
